EP2 modulator: modulates human prostaglandin E2 receptor EP2 signaling; P43116; EP2-expressing cells, cAMP HTRF FRET, PGE2 co-stimulation; induction, % at 25 µM; 260,000 tested, 0.83% active;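 active = compounds whose cAMP rise, as percent of the full-agonist control response, exceeds 60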;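 also: rat C6 glioma line stably carrying human EP2 under a CMV promoter; the protocol text gives 20 µM as final concentration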
Target sequence (P43116 whole entry, looked up): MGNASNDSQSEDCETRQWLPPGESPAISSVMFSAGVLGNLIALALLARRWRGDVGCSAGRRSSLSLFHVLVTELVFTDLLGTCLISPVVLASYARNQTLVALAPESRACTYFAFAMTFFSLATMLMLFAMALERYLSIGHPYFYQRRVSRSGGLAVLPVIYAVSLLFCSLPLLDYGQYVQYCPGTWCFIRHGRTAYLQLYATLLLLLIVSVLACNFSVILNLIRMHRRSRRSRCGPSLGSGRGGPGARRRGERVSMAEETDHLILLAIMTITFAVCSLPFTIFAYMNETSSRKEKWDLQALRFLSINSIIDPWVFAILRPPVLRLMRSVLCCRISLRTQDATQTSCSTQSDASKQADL
MC4R ag barr: human MC4R agonism via beta-arrestin. P32245. U2OS MC4R beta-arrestin complementation, luminescence; percent of melanotan II response, DMSO zero. activation, % at 8.9 µM. 360,000 tested, 0.98% active. AID 540308;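 active = activation above a per-plate cutoff, the mean activation of sample wells on that plate plus 3 SD, cut at about 8% in these data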
Target sequence (P32245 whole entry, looked up): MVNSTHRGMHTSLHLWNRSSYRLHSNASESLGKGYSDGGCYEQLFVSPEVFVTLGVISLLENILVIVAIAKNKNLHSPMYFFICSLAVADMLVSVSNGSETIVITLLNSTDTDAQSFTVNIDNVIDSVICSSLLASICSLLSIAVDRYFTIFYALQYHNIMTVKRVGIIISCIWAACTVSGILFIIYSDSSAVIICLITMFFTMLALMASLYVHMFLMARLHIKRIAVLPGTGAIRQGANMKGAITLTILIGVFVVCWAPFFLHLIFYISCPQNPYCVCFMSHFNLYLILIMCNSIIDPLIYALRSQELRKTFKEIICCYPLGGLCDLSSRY
MC4R antag cAMP: blocks human MC4R cAMP signaling; P32245; MC4R-expressing cells, MTII-stimulated cAMP, LANCE TR-FRET; inhibition, % at 6.5 µM; 360,000 tested, 0.48% active; AID 540295;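 active = inhibition above its plate's cutoff, the mean of tested wells on that plate plus 3 SD, cut at about 29% in these data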
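system = U2OS cells with stable human MC4R expression | also added = Melanotan II challenge after compound preincubation | dosing = one concentration, 6.5 µM nominal | incubation = compound 30 min, challenge 1 h, detection 1 h | measured by = TR-FRET with Eu-cAMP and labeled anti-cAMP, 671 nm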
T cell HTS: modulates CD8 T cell binding to vesicles. 2C CD8+ T cell-vesicle binding, flow cytometry; active compounds read low. response (vesicle binding), % at 7 µM. 330,000 tested, 0.068% active. AID 2052;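 active = response, share of CD8 T cells binding vesicles, and their 90th percentile fluorescence all below set limits, cut at about 80% in these data, passing the limit was not always enough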;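 also: values below 100% mean blocked vesicle binding to the CD8+ T cells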
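incubation = binding step 1.5 h, 37 °C, antibody labelling 20 min, ice | test system = 2C mouse CD8+ T cells | read-out basis = percent CD8+ FL2 mean versus row control | controls = Peptide-free naked vesicles (low) and QL9 vesicles with 0.7% DMSO vehicle (high) | detection = flow cytometry of vesicle-bound cells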
EP2 antag: inhibitors of human EP2 prostaglandin E2 receptor; P43116; C6 glioma cells expressing human EP2, cAMP TR-FRET; cells stimulated with saturating PGE2; inhibition, % at 25 µM; 260,000 tested, 0.52% active;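 active = percent inhibition above 40 after rounding to a whole number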;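 also: rat C6 glioma host cells with rolipram phosphodiesterase inhibitor present; the protocol text gives 20 µM as final concentration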
Exocytosis inh: lytic granule exocytosis inhibition. TALL-104 LAMP-1 surface exposure, flow cytometry; cells stimulated with thapsigargin and PMA. inhibition, % at 10 µM. 360,000 tested, 0.66% active. AID 651702;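 active = inhibition above about 55%, limit read from the data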
MC4R barr conf: human MC4R beta-arrestin agonism confirmation. U2OS MC4R beta-arrestin recruitment, luminescence; scaled DMSO 0%, Melanotan II 100%. shares compounds with MC4R ag barr. activation, % at 8.9 µM. 2,400 tested, 31% active;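 active = mean activation across replicates above the hit cutoff set in the earlier primary screen, cut at about 8% in these data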
MOR DOR agonist: counter-screen for MC4R agonists: agonists of mu-delta opioid heterodimer; shares compounds with MC4R ag barr; U2OS PathHunter beta-arrestin, beta-gal luminescence; percent of deltorphin B response, DMSO zero; activation, % at 9.2 µM; 2,400 tested, 5.8% active;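 active = mean activation across replicates exceeds the hit threshold derived in the earlier primary screen, cut at about 18% in these data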
Each line names hits and unclear results; the compound was inactive in the other large screens (follow-up assays come after a bar, where shown); ! = not active in a repeat. The list is not random: actives were taken first. Their share in the collection is about 2.6%.

O=C(Nc1c(Cl)cccc1Cl)c1ccc(-c2ccccc2)cc1	MC4R ag barr 21 | MC4R barr conf inactive | MOR DOR agonist inactive
COc1ccc(CCNC(=O)c2c(O)c3c([nH]c2=O)CCCC3)cc1	MC4R ag barr 10.1 | MC4R barr conf 8.6 | MOR DOR agonist inactive
N#Cc1ccc2c(=O)n(-c3ccccc3)sc2c1	none (no result: EP2 modulator, T cell HTS, EP2 antag)
O=C(/C=C/c1ccc(Cl)cc1)NC(=S)Nc1ccc(N2CCOCC2)c(Cl)c1	MC4R ag barr 15.0 | MC4R barr conf inactive | MOR DOR agonist inactive
Cc1ccc(NC(=O)CCN2C(=O)c3ccccc3S2(=O)=O)cc1F	none (no result: EP2 modulator, EP2 antag)
COc1ccc(Cl)cc1NC(=O)CN1CCN(S(=O)(=O)N2CCC(C)CC2)CC1	none (no result: EP2 modulator, EP2 antag)
COc1ccc(/C=C2\SC(=S)N(CCC(=O)Nc3cccc(O)c3)C2=O)cc1	MC4R ag barr 21.2 (no result: EP2 modulator, T cell HTS, EP2 antag) | MC4R barr conf inactive | MOR DOR agonist inactive
CN(C)C(=O)/C(C#N)=C\c1cc(Br)c(Sc2ccc(Cl)cc2)o1	MC4R ag barr 13.8 | MC4R barr conf inactive | MOR DOR agonist inactive
CSc1cc(-c2ccccc2)n(C)c(=O)c1C#N	MC4R ag barr 11.6 | MC4R barr conf inactive | MOR DOR agonist inactive
COC(=O)C[C@@H]1CC[C@H](NC(=O)Cc2ccccn2)[C@@H](CO)O1	none (no result: EP2 modulator, MC4R ag barr, MC4R antag cAMP, T cell HTS, EP2 antag)
CC(C)(C)c1ccc(S(=O)(=O)NNC(=O)c2cc3ccccc3[nH]2)cc1	MC4R ag barr 16.7 (no result: EP2 modulator, EP2 antag) | MC4R barr conf inactive | MOR DOR agonist inactive
COCCCNC(=O)Cn1c(=O)n(Cc2ccc(F)cc2)c(=O)c2sccc21	none (no result: EP2 modulator, EP2 antag)
COc1cc(/C=N/NC(=O)c2ccccn2)ccc1OC(=O)c1ccccc1Br	MC4R ag barr 12.5 (no result: EP2 modulator, EP2 antag) | MC4R barr conf inactive | MOR DOR agonist inactive
Cc1ccc(OCC(=O)Nc2cccc(-c3nnc(-c4ccccc4)o3)c2)c(C)c1	MC4R ag barr 35.0 | MC4R barr conf inactive | MOR DOR agonist inactive
CCc1ccc(C2CC(c3ccc(F)cc3)Nc3nc(N)nn32)cc1 (stereo not drawn)	MC4R ag barr 24.7 | MC4R barr conf 17.3 | MOR DOR agonist inactive
COc1ccc(-c2ccc(-c3noc(-c4cccs4)n3)c(OC)n2)cc1	MC4R ag barr 17.0 | MC4R barr conf inactive | MOR DOR agonist inactive
COc1ccc2c(C)nc(Nc3nc(-c4ccccc4)cc(=O)[nH]3)nc2c1	MC4R ag barr 26.2 | MC4R barr conf 8.4 | MOR DOR agonist inactive
Cc1cc(C)nc(Nc2n[nH]c(COc3ccc4ccccc4c3)n2)n1	MC4R ag barr 16 | MC4R barr conf inactive | MOR DOR agonist inactive
CC(C)N1CCN(Cc2nc3ccccc3c(=O)[nH]2)CC1	none (no result: MC4R ag barr, MC4R antag cAMP, T cell HTS, Exocytosis inh)
O=C(Nc1cccc(S(=O)(=O)N2CCCCC2)c1)[C@@H]1CCCN1S(=O)(=O)c1ccccc1C(F)(F)F	none (no result: EP2 modulator, T cell HTS, EP2 antag)
O=C(Nc1cc(Cl)ccn1)C1(c2ccccc2)CC1(Cl)Cl (stereo not drawn)	MC4R ag barr 11.2 | MC4R barr conf inactive | MOR DOR agonist inactive
O=C(NCCN1CCOCC1)c1ccc2c(c1)N(Cc1c(F)cccc1Cl)C(=O)c1ccccc1S2	none
CCCCNC(=S)NCC(c1ccccc1)c1c[nH]c2ccccc12 (stereo not drawn)	none (no result: EP2 modulator, EP2 antag)
COc1ccccc1CN(CCCn1ccnc1)Cc1ccc(F)c(F)c1	none (no result: MC4R ag barr, MC4R antag cAMP, T cell HTS, Exocytosis inh)
CCOc1ccc(NC(=O)/C(C#N)=C/c2ccc(N3CCCC3)c(C)c2)cc1	none
CCOc1ccc(NC(=O)c2cn(CC(C)C)c(=O)c3c2c2ccccc2n3C)cc1	none
CCOc1ccc(NC(=NCc2ccc3c(c2)OCO3)SC2CC(=O)N(c3ccccc3)C2=O)cc1 (stereo not drawn)	MC4R ag barr 18.1 | MC4R barr conf inactive | MOR DOR agonist inactive
COc1cc(F)ccc1-c1csc(C(O)c2ccc(F)cc2)n1 (stereo not drawn)	MC4R ag barr 14.0 (no result: EP2 modulator, T cell HTS, EP2 antag) | MC4R barr conf inactive | MOR DOR agonist inactive
O=C(CSc1ncnc2c1oc1ccccc12)c1cccs1	MC4R ag barr 13.3 (no result: EP2 antag) | MC4R barr conf inactive | MOR DOR agonist inactive
Nc1cccc(-c2nc3cc(S(=O)(=O)c4ccc5oc(-c6cccc(N)c6)nc5c4)ccc3o2)c1	MC4R ag barr 13.7 | MC4R barr conf inactive | MOR DOR agonist inactive
Cc1cccc(N(C(=O)C(F)(F)F)C(C(=O)NC2CCCCC2)c2cccs2)c1 (stereo not drawn)	MC4R ag barr 20.0 | MC4R barr conf inactive | MOR DOR agonist inactive
COC(=O)C1=C(N)OC2=C(C(=O)CC(C)(C)C2)C1c1ccoc1 (stereo not drawn)	none
c1ccc(-c2nnc3n2CCCC3)cc1	none
O=C(CCCCn1c(=O)c2ccccc2n(Cc2ccc(F)cc2Cl)c1=O)NCc1ccco1	MC4R ag barr 11.1 | MC4R barr conf inactive | MOR DOR agonist inactive
CC1Nc2ccccc2C(=O)N1NS(C)(=O)=O (stereo not drawn)	none
COc1ccc(NC(=O)Nc2ccccc2C)c(OC)c1	none
COc1cc(C)c(/C=C(\C#N)C(=O)Nc2cccc(C)c2)cc1C(C)C	MC4R ag barr 13.1 | MC4R barr conf inactive | MOR DOR agonist inactive
Cc1oc(C(=O)O)cc1COc1ccc2c3c(c(=O)oc2c1C)CCC3	none
N#Cc1c(C(F)(F)F)cc(-c2cccs2)nc1SCc1ccc(Cl)nc1	MC4R ag barr 15.9 | MC4R barr conf inactive | MOR DOR agonist inactive
O=C(CC1c2ccccc2Oc2ccccc21)Nc1ccccc1F	MC4R ag barr 10.5 | MC4R barr conf inactive | MOR DOR agonist inactive
CCc1ccc(-n2nc3ccc(NC(=O)c4ccc5c(c4)OCO5)cc3n2)cc1	MC4R ag barr 11.2 | MC4R barr conf inactive | MOR DOR agonist inactive
O=C(COc1ccccc1)NC(=S)Nc1ccc2c3c(cccc13)CC2	MC4R ag barr 13.7 | MC4R barr conf inactive | MOR DOR agonist inactive
Cc1cc(C)c(N2C(=O)CCCC2=O)c(Cl)c1	none
COC(=O)c1c(C)[nH]c(C(=O)OCc2ccc(F)cc2)c1C	MC4R ag barr 12 | MC4R barr conf inactive | MOR DOR agonist inactive
Cc1ccc(S(=O)(=O)NC[C@H]2O[C@@H](n3cnc4c(N)ncnc43)[C@H](O)[C@@H]2O)cc1	none (no result: EP2 modulator, MC4R ag barr, MC4R antag cAMP, T cell HTS, EP2 antag)
C/C(=N\Nc1nncc2ccccc12)c1cccc(OC(F)F)c1	MC4R ag barr 17.0 (no result: EP2 modulator, EP2 antag) | MC4R barr conf inactive | MOR DOR agonist inactive
OCCCCNCc1ccc(OCc2ccccc2)cc1	none
CCOC(=O)c1[nH]c(C)c(C(=O)OCCOc2cccc(C)c2)c1C	MC4R ag barr 12 | MC4R barr conf 8.5 | MOR DOR agonist inactive
Cc1c([N+](=O)[O-])cc(S(=O)(=O)Nc2ccncc2)cc1[N+](=O)[O-]	none

Screening results deposited in PubChem BioAssay by several laboratories.
